Sampled rows, rich in hits. Any-hit rate of the full collection: about 2.8%.
PGE2 EP2 inh – human EP2 receptor antagonists, primary screen, TR-FRET cAMP, C6 glioma cells; Prostaglandin E2 receptor EP2 subtype (Homo sapiens), P43116; C6 glioma cells expressing human EP2; cells stimulated with saturating PGE2; inhibition, % at 25 µM; hit rate 0.52% among 260,000;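 active = percent inhibition above 40 after rounding to a whole number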;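 note: rat C6 glioma host cells with rolipram phosphodiesterase inhibitor present; the protocol text gives 20 µM as final concentration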
NPY-Y1 PAM-ag – NPY-Y1 receptor potentiators or agonists, primary screen, cell-based | Neuropeptide Y receptor type 1 (Homo sapiens), P25929 | NPY-Y1 expressing cells, potentiator/agonist activation | activation, % at 3.6 µM | hit rate 0.37% among 220,000; in the data active = activation above about 33%, passing the limit was not always enough;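 note: cells stimulated with NPY at EC10 then isoproterenol at EC100; 0% = low agonist plus stimulus and 100% = saturating agonist plus stimulus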
Target sequence (P25929 whole entry, looked up): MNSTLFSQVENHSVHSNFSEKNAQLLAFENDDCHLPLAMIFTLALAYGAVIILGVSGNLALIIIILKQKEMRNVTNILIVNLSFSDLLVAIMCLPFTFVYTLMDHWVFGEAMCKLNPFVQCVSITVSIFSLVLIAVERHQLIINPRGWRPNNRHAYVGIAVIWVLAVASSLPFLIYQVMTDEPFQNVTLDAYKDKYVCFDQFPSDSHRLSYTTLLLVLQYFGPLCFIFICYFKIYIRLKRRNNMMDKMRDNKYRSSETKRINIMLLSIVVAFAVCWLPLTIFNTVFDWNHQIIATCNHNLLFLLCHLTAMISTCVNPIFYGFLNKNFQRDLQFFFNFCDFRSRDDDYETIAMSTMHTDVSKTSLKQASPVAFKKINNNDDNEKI
NPY2 pot ag – NPY-Y2 potentiators or agonists, primary screen, cell-based; Neuropeptide Y receptor type 2 (Homo sapiens), P49146; cells expressing NPY-Y2, potentiator/agonist read-out; activation, % at 3.6 µM; hit rate 0.45% among 220,000; in the data active = activation above about 27%;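 note: cells stimulated with NPY near EC25 plus isoproterenol at EC100; 0% = vehicle plus submaximal agonist and 100% = vehicle plus saturating agonist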
NPY Y2 blocker – NPY-Y2 receptor antagonists, primary screen, cell-based; Neuropeptide Y receptor type 2 (Homo sapiens), P49146; NPY-Y2 expressing cells, antagonist mode; inhibition, % at 2.7 µM; hit rate 0.99% among 140,000; AID 793, 2007; in the data active = inhibition above about 17%;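 note: 0% = vehicle with agonist challenge and 100% = reference antagonist with challenge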
EP2 mod – EP2 receptor modulators, cAMP readout, primary screen, cell-based, HTRF cAMP, PGE2 stimulation. Prostaglandin E2 receptor EP2 subtype (Homo sapiens), P43116. hit rate 0.83% among 260,000. EP2-expressing cells, cAMP HTRF FRET, PGE2 co-stimulation. induction, % at 25 µM;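 active = compounds whose cAMP rise, as percent of the full-agonist control response, exceeds 60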;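 note: rat C6 glioma line stably carrying human EP2 under a CMV promoter; the protocol text gives 20 µM as final concentration; 100% = response of wells given 1 µM PGE2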
NPY Y1 blocker – NPY-Y1 receptor antagonists, primary screen, cell-based | Neuropeptide Y receptor type 1 (Homo sapiens), P25929 | HEK293-CNG Y1 cells, membrane potential fluorescence; NPY at EC95, then isoproterenol | inhibition, % at 3.6 µM | hit rate 1% among 200,000 | AID 1040, 2008;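 active = inhibition above the campaign mean inhibition of all tested compounds plus 3 SD, cut at about 20% in these data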;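 note: 0% = DMSO wells given NPY plus isoproterenol and 100% = isoproterenol alone without NPY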
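Test system – HEK293 Y1/CNG channel cell line · Also added – NPY agonist 25 nM, then isoproterenol 1 µM plus Ro 20-1724 25 µM · Compound dosing – one concentration, 3.6 µM, in 0.4% DMSO · Schedule – compound incubation 1 h at room temperature, readout 45 min post-stimulation · Technique – fluorescence, membrane potential probe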
NPY-Y1 antag ct – NPY-Y1 receptor antagonists, selectivity check, counter-screen for NPY-Y2 antagonist project, cell-based | shares compounds with NPY Y2 blocker | cell-based NPY-Y1 antagonism counterscreen | inhibition, % at 3.6 µM | hit rate 19% among 710 | AID 1256, 2008; in the data active = inhibition above about 20%;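 note: cells challenged with NPY then isoproterenol with cAMP sensed through a CNG channel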
NPY-Y2 ant conf – NPY-Y2 receptor antagonists, retest of hits, confirmation, HEK293-CNG cells, membrane potential fluorescence, triplicate; HEK293 NPY-Y2 CNG channel; AID 1257, 2008; inhibition, % at 2.8 µM; shares compounds with NPY Y2 blocker; hit rate 32% among 710;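 active = mean inhibition of triplicate wells above the hit cutoff set in the primary screen, cut at about 17% in these data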;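 note: 0% = DMSO with NPY challenge and 100% = BIIE0246 high control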
* = called active by the depositor; x = no result shown; ! = not confirmed by another sample.

SMILES	PGE2 EP2 inh	NPY-Y1 PAM-ag	NPY2 pot ag	NPY Y2 blocker	EP2 mod	NPY Y1 blocker	NPY-Y1 antag ct	NPY-Y2 ant conf
N#CC(C#N)=C1C=CC=CN1/C(=C\c1ccco1)C(=O)c1ccc(Cl)cc1	29	-1	-8	18*	-64	-1	15	83*
N#Cc1nc(-c2ccco2)oc1N1CCOCC1	5	3	-22	0	-14	4	x	x
COc1ccnc(Cn2ncc3cccn3c2=O)c1OC	x	x	x	x	-6	x	x	x
CC(C)(Oc1ccc(Cl)cc1)C(=O)Nc1nncs1	11	x	x	x	-99	x	x	x
CC(C)C(=O)Nc1nc(-c2ccc(Br)cc2)cs1	8	x	x	x	-92	x	x	x
Cc1cc(NC(=O)C2CCCCC2)n(-c2nc3ccccc3[nH]2)n1	15	-23	-14	17*	22	9	22*	13
CCOC(=O)CSc1ncc(OC)c(Sc2ccc(Cl)cc2)n1	2	-34	-19	21*	52	14	4	9
CC(=O)Nc1ccc(S(=O)(=O)N2CC=C[C@@H]2C(=O)NC2CC2)cc1	12	x	x	x	-43	x	x	x
CC(=O)N1CCN(c2c3c(nc4cc(-c5cccc(C)c5)nn24)CCC3)CC1	8	x	x	x	-17	x	x	x
O=C(CSCc1ccc(Cl)cc1)N/N=C/c1c(Cl)cccc1Cl	11	-1	3	17*	-56	3	11	26*
COc1ccccc1CN1CCN(C(=O)c2cccc(OC)c2OC)CC1	7	x	x	x	-13	x	x	x
CN(C)CCOC(C1CCCCC1)C1CCCCC1	4	-34	-14	27*	13	18	12	16
O=C(Nc1cc(C(F)(F)F)ccc1Cl)C1CCN(C(=O)c2cccs2)CC1	9	x	x	x	-9	x	x	x
Nc1c(C(=O)NCc2ccc3c(c2)OCO3)c2nc3ccccc3nc2n1CCCN1CCOCC1	16	-10	-5	19*	9	12	17	7
CCN(CC)CC(O)COc1ccc2c(c1)c(C(C)=O)c(C)n2-c1ccccc1 (stereo not drawn)	13	-69	-35	17*	-12	17	14	32*
S=C(Nc1ccccc1Cl)N1CCCC(c2nc3ccccc3[nH]2)C1 (stereo not drawn)	5	x	x	x	-78	x	x	x
O=C(NC(=S)Nc1ccccc1N1CCCCC1)c1ccco1	7	-67	-3	18*	30	8	12	8
Nc1cc(-c2cccs2)nn(CC(=O)N(c2ccccc2)c2ccccc2)c1=O	5	x	x	x	-13	x	x	x
NS(=O)(=O)c1ccc(N=Nc2c(O)c(C(=O)O)cc3ccccc23)cc1	50*!	29	34	x	-24	x	x	x
Cn1c(N2CCCC(C(=O)NCc3ccc4c(c3)OCO4)C2)nc2ccccc21 (stereo not drawn)	6	x	x	x	-18	x	x	x
CC1=CC(C)(C)N(S(=O)(=O)c2ccc(C)cc2)c2ccc(C)cc21	3	7	-2	21*	37	8	24*	20*
Cc1cccc(-n2ccnc2SCC(=O)N2CCCc3ccccc32)c1C	6	-88	-24	21*	29	18	16	47*
COC(=O)c1cc(Cl)c(NC(=O)c2ccc(C(C)(C)C)cc2)cc1OC	10	-70	-46	18*	41	10	16	31*

Source: PubChem
